In ChEMBL document CHEMBL3997787, “New pyridazinone-4-carboxamides as new cannabinoid receptor type-2 inverse agonists: Synthesis, pharmacological data and molecular docking” (Eur J Med Chem, 2017):

Key:
Cannabinoid receptor 1 [1] = target: T1, Cannabinoid receptor 1 (Homo sapiens, UniProt P21554); assay: Displacement of [3H]CP55940 from human CB1 receptor expressed in HEK293 EBNA cell membranes after 90 mins by liquid scintillation and luminescence counting method
Cannabinoid receptor 2 [2] = target: T2, Cannabinoid receptor 2 (Homo sapiens, UniProt P34972); assay: Displacement of [3H]CP55940 from human CB2 receptor expressed in HEK293 EBNA cell membranes after 90 mins by liquid scintillation and luminescence counting method
T2 sequence (P34972 whole entry): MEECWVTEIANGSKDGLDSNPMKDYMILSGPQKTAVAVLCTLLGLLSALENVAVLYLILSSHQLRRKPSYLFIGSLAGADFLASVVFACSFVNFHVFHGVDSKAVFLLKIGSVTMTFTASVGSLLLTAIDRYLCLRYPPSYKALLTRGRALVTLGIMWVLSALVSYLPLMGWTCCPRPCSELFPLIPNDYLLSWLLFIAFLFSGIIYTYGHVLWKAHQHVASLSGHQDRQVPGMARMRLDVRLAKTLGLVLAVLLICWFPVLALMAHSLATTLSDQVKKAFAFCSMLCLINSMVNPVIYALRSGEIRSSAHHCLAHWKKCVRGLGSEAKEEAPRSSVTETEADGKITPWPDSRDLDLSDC

Cannabinoid receptor 1 [3] = target: T1, Cannabinoid receptor 1; assay: Displacement of [3H]CP55940 from human CB1 receptor expressed in HEK293 EBNA cell membranes at 4 uM after 90 mins by liquid scintillation and luminescence counting method relative to control
Procedure, shortened: (§1)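 Single-concentration screen (4 µM) on transfected-cell membranes with human CB1R (about 8 µg/well, 0.1 nM [³H]CP,55-940, pH 7.4 Tris/MgCl₂/EDTA/0.5 mg/mL BSA) or CB2R (1.33 µg/well, 0.15 nM radioligand, pH 7.5 Tris/MgCl₂/EGTA/1 mg/mL BSA). Incubated 90 min at 30 °C. Nonspecific binding defined with 10 µM WIN 55,212-2; 100% binding taken without compound. Filtered through PEI-soaked GF/C filters and counted.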

Cannabinoid receptor 2 [4] = target: T2, Cannabinoid receptor 2; assay: Displacement of [3H]CP55940 from human CB2 receptor expressed in HEK293 EBNA cell membranes at 4 uM after 90 mins by liquid scintillation and luminescence counting method relative to control; procedure, shortened: as §1
Homo sapiens = species on record: Homo sapiens; assay: Selectivity ratio of Ki for human CB1 receptor to Ki for human CB2 receptor
Cannabinoid receptor 2 [5] = target: T2, Cannabinoid receptor 2; assay: Inverse agonist activity at human CB2 receptor expressed in HEK293 EBNA cell membranes after 30 mins by [35S]-GTPgammaS binding assay; format: functional
Procedure, shortened: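 Saponin-permeabilized CB2R membranes (5 µg/well) with 0.3 nM [35S]-GTPγS and 10 µM GDP in 20 mM HEPES, 100 mM NaCl, 10 mM MgCl₂, pH 7.4. Compounds at 10⁻¹² to 10⁻⁵ M, 30 min at 30 °C; nonspecific signal with 10 µM GTPγS. Filtered, washed with 10 mM sodium phosphate and counted. IC50 and Emax from curve fitting, mean ± SEM of at least three triplicate experiments.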

T1 sequence (P21554 whole entry): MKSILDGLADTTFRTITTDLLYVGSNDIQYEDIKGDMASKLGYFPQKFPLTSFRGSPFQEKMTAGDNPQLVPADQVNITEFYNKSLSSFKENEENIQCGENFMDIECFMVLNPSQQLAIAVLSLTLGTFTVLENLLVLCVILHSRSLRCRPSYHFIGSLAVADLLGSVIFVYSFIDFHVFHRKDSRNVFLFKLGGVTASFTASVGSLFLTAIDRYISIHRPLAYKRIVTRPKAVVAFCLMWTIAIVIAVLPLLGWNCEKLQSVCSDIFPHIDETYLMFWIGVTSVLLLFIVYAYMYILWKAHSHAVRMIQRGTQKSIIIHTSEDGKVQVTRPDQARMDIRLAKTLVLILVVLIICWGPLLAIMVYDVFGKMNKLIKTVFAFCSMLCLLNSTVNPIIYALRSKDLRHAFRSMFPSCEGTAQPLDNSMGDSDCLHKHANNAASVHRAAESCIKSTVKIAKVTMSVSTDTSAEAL

Structure (SMILES) | Ki (Cannabinoid receptor 1 [1]; hek293) | Ki (Cannabinoid receptor 2 [2]; hek293) | inhibition (Cannabinoid receptor 1 [3]) | inhibition (Cannabinoid receptor 2 [4]) | Ki (Cannabinoid receptor 1 [1]; read-out: Ki) | Ki (Cannabinoid receptor 2 [2]; read-out: Ki) | Ratio Ki (Homo sapiens) | Emax (Cannabinoid receptor 2 [5]) | IC50 (Cannabinoid receptor 2 [5])
Cc1ccc(Cn2nc(-c3ccc(Cl)c(C)c3)cc(C(=O)NC3CCCCCC3)c2=O)cc1 | Nd(Insoluble) | Nd(Insoluble) |  |  |  |  |  |  | 
Cc1cc(-c2cc(C(=O)NCCN3CCOCC3)c(=O)n(Cc3ccc(F)cc3)n2)ccc1Cl |  |  | > 70% | > 70% | > 4000 nM | 311 nM | > 12.9 |  | 
Cc1cc(-c2cc(C(=O)N[C@@H]3C(C)(C)[C@@H]4CC[C@@]3(C)C4)c(=O)n(Cc3ccc(F)cc3)n2)ccc1Cl |  |  | > 70% | > 70% | > 4000 nM | 2.6 nM | > 1540 | -58.7% | 51.2 nM
Cc1cc(-c2cc(C(=O)N[C@H]3CC[C@H](C)CC3)c(=O)n(Cc3ccc(F)cc3)n2)ccc1Cl |  |  | > 70% | > 70% | > 4000 nM | 9 nM | > 444 |  | 
O=C(NC1CCCCCC1)c1c2c(nn(Cc3ccc(F)cc3)c1=O)-c1ccccc1C2 |  |  | > 70% | > 70% | > 4000 nM | > 4000 nM |  |  | 
Cc1ccc(Cn2nc(-c3ccc(Cl)c(C)c3)cc(C(=O)NC3CCCCC3)c2=O)cc1 |  |  | > 70% | > 70% | > 4000 nM | 240 nM | > 16.6 |  | 
C[C@H]1CC[C@H](NC(=O)c2cc(-c3ccccc3)nn(Cc3ccc(F)cc3)c2=O)CC1 |  |  | > 70% | > 70% | 322 nM | 66 nM | 5 |  | 
Cc1cc(-c2cc(C(=O)NC34CC5CC(CC(C5)C3)C4)c(=O)n(Cc3ccc(F)cc3)n2)ccc1Cl |  |  | > 70% | > 70% | > 4000 nM | 3.4 nM | > 1180 |  | 
Cc1cc(-c2cc(C(=O)NC3CCCCCC3)c(=O)n(Cc3ccc(F)cc3)n2)ccc1Cl |  |  | > 70% | > 70% | > 4000 nM | 4.9 nM | > 816 |  | 
O=C(NC12CC3CC(CC(C3)C1)C2)c1cc(-c2ccccc2)nn(Cc2ccc(F)cc2)c1=O | Nd(Insoluble) | Nd(Insoluble) |  |  |  |  |  |  | 
O=C(NC1CCCCCC1)c1cc(-c2ccccc2)nn(Cc2ccc(F)cc2)c1=O |  |  | > 70% | > 70% | 33 nM | 16 nM | 2 |  | 
Cc1ccc(Cn2nc(C(=O)N[C@@H]3C(C)(C)[C@@H]4CC[C@@]3(C)C4)cc2-c2ccc(Cl)c(C)c2)cc1 |  |  |  |  |  |  |  | -63.2% | 
C[C@H]1CC[C@@H](NC(=O)c2cc(-c3ccccc3)nn(Cc3ccc(F)cc3)c2=O)CC1 |  |  | > 70% | > 70% | 115 nM | 5.7 nM | 20 | -65.7% | 35.2 nM
Cc1ccc(Cn2nc(-c3ccc(Cl)c(C)c3)cc(C(=O)NC34CC5CC(CC(C5)C3)C4)c2=O)cc1 | Nd(Insoluble) | Nd(Insoluble) |  |  |  |  |  |  | 
Cc1cc(-c2cc(C(=O)N[C@H]3CC[C@@H](C)CC3)c(=O)n(Cc3ccc(F)cc3)n2)ccc1Cl |  |  | > 70% | > 70% | > 4000 nM | 2 nM | > 2000 | -43.8% | 20.7 nM
Cc1cc(-c2cc(C(=O)NC3CCCCC3)c(=O)n(Cc3ccc(F)cc3)n2)ccc1Cl |  |  | > 70% | > 70% | > 4000 nM | 4.7 nM | > 851 | -60.7% | 25.3 nM
O=C(NC1CCCCC1)c1cc(-c2ccccc2)nn(Cc2ccc(F)cc2)c1=O |  |  | > 70% | > 70% | 467 nM | 44 nM | 11 |  | 
